# Compound activity: PubChem BioAssay, The Scripps Research Institute Molecular Screening Center
# M4 antag: antagonists of human muscarinic M4 receptor (CHRM4); P08173; actives 0.73% (n = 360,000); CHO-hM4 cells, ACh EC80, Fluo-8 calcium fluorescence; inhibition, % at 3 µM;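 active = inhibition above its plate's cutoff, the mean inhibition of sample wells plus 3 SD, cut at about 27% in these data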;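 note: 0% = acetylcholine EC80 with DMSO and 100% = DMSO without agonist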
# M4 ag: agonists of human muscarinic M4 receptor (CHRM4) | AID 624127 | actives 0.14% (n = 360,000) | activation, % at 3 µM | CHO-K1 hM4/Gqi5, Fluo-8 calcium fluorescence; vehicle 0%, full acetylcholine response 100% | P08173;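 active = activation above the run mean over all test wells plus 3 SD, cut at about 32% in these data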;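 note: peak over basal fluorescence ratio per well then scaled between controls; 0% = DMSO wells and 100% = acetylcholine at EC100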
# M5 antag: blocks acetylcholine activation of human M5 receptor | CHO-hM5 cells, Fluo-8 calcium fluorescence, ACh EC80 | inhibition, % at 3 µM | actives 0.59% (n = 360,000);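 active = inhibition above a per-plate cutoff, the mean of that plate's test compounds plus 3 SD, cut at about 27% in these data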;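 note: 0% = acetylcholine EC80 with DMSO and 100% = DMSO without agonist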
# Target sequence (P08912 whole entry, looked up): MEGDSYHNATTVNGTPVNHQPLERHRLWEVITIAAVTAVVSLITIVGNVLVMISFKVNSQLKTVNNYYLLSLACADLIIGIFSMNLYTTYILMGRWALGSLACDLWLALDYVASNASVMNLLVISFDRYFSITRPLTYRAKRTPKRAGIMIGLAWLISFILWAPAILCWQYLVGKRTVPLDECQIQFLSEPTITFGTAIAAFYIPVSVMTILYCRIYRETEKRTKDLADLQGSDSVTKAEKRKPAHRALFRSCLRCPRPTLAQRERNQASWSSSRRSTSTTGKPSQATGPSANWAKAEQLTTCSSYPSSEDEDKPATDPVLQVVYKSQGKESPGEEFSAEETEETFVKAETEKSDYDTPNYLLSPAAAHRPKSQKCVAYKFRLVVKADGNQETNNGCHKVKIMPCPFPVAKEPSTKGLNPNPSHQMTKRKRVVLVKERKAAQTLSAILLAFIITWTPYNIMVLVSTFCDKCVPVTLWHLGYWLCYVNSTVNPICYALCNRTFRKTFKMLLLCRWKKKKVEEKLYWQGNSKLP
# CHRM5 agonist: agonists of human muscarinic M5 receptor (CHRM5); actives 0.19% (n = 360,000); CHO-K1 hM5 cells, Fluo-8 calcium fluorescence; 0% DMSO wells, 100% maximal acetylcholine response; P08912; activation, % at 3 µM;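 active = activation above the run's mean over test compounds plus 3 SD, cut at about 23% in these data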;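 note: signal is peak over basal fluorescence ratio across the kinetic read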
# CHRM4 PAM: CHRM4 positive allosteric modulation; activation, % at 3 µM; CHO-K1 hM4/Gqi5, Fluo-8 calcium fluorescence, ACh EC20; 0% = ACh EC20, 100% = maximal ACh; actives 0.4% (n = 360,000);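 active = activation above its plate's cutoff, the mean activation of sample wells plus 3 SD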
# CHRM5 PAM: potentiates acetylcholine response at human M5 receptor; P08912; CHO-K1 hM5, Fluo-8 calcium, ACh EC20 PAM; 0% = ACh EC20, 100% = ACh EC100; actives 0.3% (n = 360,000); activation, % at 3 µM;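 active = activation above the run cutoff, the mean activation of all test compounds plus 3 SD, cut at about 18% in these data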
#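 Assay system – human M5 receptor in CHO-K1 cells · Read-out – % activation, ACh-normalized · Technique – Fluo-8 calcium fluorescence · Dosing – single-point, 3 µM nominal · Incubation – Fluo-8 loading 80 min at 37 °C plus 30 min room temperature · Repeats – singlicate, one well per test compound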
# Active calls of the source: *; ! = a repeat was not active. An excerpt weighted towards active compounds, which were near 1.9% of everything screened.
SMILES,M4 antag,M4 ag,M5 antag,CHRM5 agonist,CHRM4 PAM,CHRM5 PAM
COc1ccc(CCCNC(=O)C2Cc3c(-c4ccc5c(c4)OCO5)ccnc3O2)cc1 (stereo not given),-19.6,4.7,-9.2,-0.1,-0.6,3.3
O=C(O)c1ccc(N/N=C/c2cccc(C(F)(F)F)c2)cc1,6.0,0.2,28.6*,-1.6,-4.4,-5.2
CCOc1ccc(N=Cc2ccc([N+](=O)[O-])cc2)c(O)c1,5.2,0.9,5.9,0.4,0.3,1.0
c1ccc(OCCOCCN2CCN(C(c3ccccc3)c3ccccc3)CC2)cc1,86.4*,1.3,51.9*,-7.7,-43.6,-22.3
Cn1c(N)c(C(=O)COC(=O)Cc2ccc(Br)cc2)c(=O)n(C)c1=O,-10.4,0.6,-10.1,1.6,14.2,8.8
CCN(CC)C1=CC2=CC(=C(C#N)C#N)CCC2CC1 (stereo not given),42.0*,209.6*,61.1*,383.9*,-20.9,-23.1
COc1ccc([C@H]2C(C#N)=C([S-])N[C@](C)(O)[C@@H]2[n+]2ccccc2)cc1,40.4*,1.3,-3.6,-18.4,-15.5,-19.1
CCOC(=O)c1cc2ccccc2n1C1CCN(C)CC1,3.9,4.8,2.3,-4.0,4.3,-0.3
Cc1c(Br)c([N+](=O)[O-])nn1C(C)C(=O)N1CCc2ccccc2C1 (stereo not given),54.8*,1.0,20.7,-8.2,-14.2,-13.5
O=C(OCc1ccccc1)/C(=C/c1ccc(Cl)cc1)NC(=O)c1ccccc1Cl,8.6,0.7,15.8,1.8,21.1,5.1
Cc1csc(SCC(=O)N(C)CC(=O)Nc2ccc(F)cc2)n1,4.0,0.0,7.1,0.8,-4.4,3.3
CN(C)C/C=C/C(O)(c1ccccc1)c1ccccc1,55.0*,0.4,45.1*,-19.1,-54.0,-35.8
CCc1ccc2c(c1)Sc1ccccc1CC2N1CCN(C)CC1 (stereo not given),32.6*,25.3,8.8,-12.1,-71.7,-28.5
O=C(CSc1nnnn1-c1cccc(F)c1)NC1CC1,0.4,0.0,2.6,1.0,4.1,19.0*
CCCCCCCCN1C(=O)[C@H](CC(=O)N2CCN(C(=O)c3ccco3)CC2)C[C@@]2(C(=O)OC)CCCCC=C12,5.1,3.7,-2.2,0.7,-6.0,2.9
CN1CCC(=C2c3ccccc3Sc3ccccc32)CC1,99.4*,9.6,99.0*,0.1,-17.9,-19.1
CN1CCc2cccc3c2[C@H]1Cc1ccc(O)c(O)c1-3,81.3*!,3.4,26.6,0.1,-18.5,-17.7
COc1ccccc1-c1cnc(C(O)c2ccc(C)cc2)[nH]1 (stereo not given),-9.7,4.0,-6.8,2.7,2.2,1.9
COC(=O)c1ccc(/C=C(\C#N)c2nc3ccccc3s2)cc1,-1.8,5.8,-5.8,3.8,2.2,1.0
CCCS(=O)(=O)NC(=O)C1(C)CCN(C(=O)c2ccc(OC)cc2)C1 (stereo not given),-12.6,2.8,-4.8,2.2,0.8,0.4
Cc1ccc(NC(=O)c2ccccc2NS(=O)(=O)c2ccc(F)cc2)cc1S(=O)(=O)N1CCCCC1,9.1,10.5,35.1*,6.0,-10.4,-18.0
O=Cc1cn(CC(=O)Nc2ccc3c(c2)OCO3)c2ccccc12,21.9,22.2,27.3*,6.6,-20.3,-20.0
N#C/C(=C\c1coc2ccc(O)cc2c1=O)C(=O)Nc1nc2ccccc2s1,39.5*,67.2*,48.1*,104.5*,-38.2,-28.1
O=C(Sc1cccc2cccnc12)c1ccccc1Br,38.6*,3.6,26.8,-3.8,-6.4,-1.7
Nc1c(C(=O)c2ccccc2)sc2nsc(SCCN3CCCC3)c12,16.6,14.9,23.6,31.6*,-16.9,-11.0
SMILES,M4 antag,M4 ag,M5 antag,CHRM5 agonist,CHRM4 PAM,CHRM5 PAM
O=C(Nc1cccnc1)Nc1ccccc1Cl,-4.6,0.1,-0.1,0.9,8.9,-2.8
COc1cc(NC(=O)c2cc(Cl)nnc2Cl)cc(OC)c1OC,0.0,1.0,-0.2,0.3,-2.5,0.1
COC(=O)c1ccc(N)cc1O,2.0,0.6,-5.3,-3.6,13.6,22.5*
O=C(Nc1cccc(Cl)c1)Nc1cc(S(=O)(=O)N2CCCCC2)ccc1Cl,15.7,9.5,29.5*,4.0,-14.9,-18.3
Cc1ccc2nc(C)c(CN3CCN(c4ccc([N+](=O)[O-])cc4Cl)CC3)n2c1,26.4*,12.4,38.5*,-2.1,-15.5,-14.4
CCOC(=O)N1CCN(C(=O)C[C@@H]2C[C@@]3(C(=O)OC)CC(C)(C)CC=C3N(CCc3ccc(OC)c(OC)c3)C2=O)CC1,1.5,5.5,0.3,5.8,-1.2,1.3
Cc1ccc(C(=O)N/C(=C/c2ccccc2)C(=O)NCC2CCCO2)cc1 (stereo not given),-22.0,-0.6,-10.0,-2.8,15.3,21.5*
CCOC(=O)C1=CCC(c2cc3ccc(OC)cc3n2C(=O)OC(C)(C)C)NC1 (stereo not given),-0.5,4.4,9.9,-3.7,-4.6,-5.6
CCC1CCCCN1CCCNC(=O)CSc1nc2nc(C)c(Cc3ccccc3)c(C)n2n1 (stereo not given),8.2,1.8,8.7,-8.1,-12.1,-6.7
COc1ccc(S(=O)(=O)N2CCCOC2CNC(=O)C(=O)NC2CCCC2)cc1 (stereo not given),-16.8,3.4,-18.1,1.1,9.6,29.6*
O=C(Nc1nnc(-c2ccccc2Cl)o1)c1nc2ccccc2s1,-5.8,110.7*,7.2,65.1*,-9.1,-16.6
CCOC(=O)C(NC(=O)c1ccc(OC)cc1)(OCC1(CC)COC1)C(F)(F)F (stereo not given),-6.8,0.2,-11.7,-2.2,17.9*,10.9
CN(C)CCN(Cc1cccs1)c1ccccn1,27.2*,0.6,7.1,-1.4,-17.3,-16.5
CCCCOCCCNC(=O)C[C@@H]1C[C@@]2(C(=O)OCC)CCCC=C2N(Cc2ccc3c(c2)OCO3)C1=O,-14.3,2.0,-3.7,-0.7,3.6,-2.7
N#Cc1ccc(C(=O)Nc2nnc(-c3cccs3)o2)cc1,-6.6,0.3,7.8,0.2,4.0,-0.3
